Published values from different studies.
Protocols differ between the studies behind these lines.
Target: Insulin receptor-related protein (INSRR, Homo sapiens, UniProt P14616)

COc1cc(Nc2cnc(C#N)c(O[C@H](C)CN(C)C)n2)ncc1-c1cnn(C)c1 — remaining activity (enzyme activity; inhibitor; radiometric; 10 µM): 89%
Nc1nc(NC2CCCCC2)sc1C(=O)c1ccccc1 — remaining activity (enzyme activity; inhibitor; 10 µM): 25%
COc1cc(/C=C/C(=O)CC(=O)/C=C/c2ccc(O)c(OC)c2)ccc1O — activity vs control (enzyme activity; inhibitor; 1 µM): 84%
CC1=C(C#N)C(c2ccc3c(c2)c(NC(=O)c2ccccc2C)nn3C)C(C#N)=C(C)N1 — remaining binding (cell-free assay; competition with immobilised ligand; 1 µM): 100%
Cc1cc(NC(=O)c2cccc3cc(-c4cccc5[nH]nc(N)c45)ccc23)ccc1F — activity vs control (enzyme activity; inhibitor; 0.1 µM): 106%
CCN(CC)CCNC(=O)c1c(C)[nH]c(/C=C2\C(=O)Nc3ccc(F)cc32)c1C — inhibition (enzyme activity; inhibitor; 0.3 µM): 25%
O=C(Nc1cnn(-c2csc(C(=O)NC3COC3)c2)c1)Nc1c(F)cccc1Cl — remaining activity (enzyme activity; inhibitor; 5 µM): 75.9%
Cc1cc(NC(=O)c2cccc(S(F)(F)(F)(F)F)c2)cc(-n2ccn3nc(-c4cccnc4)cc23)c1 — remaining binding (cell-free assay; competition with immobilised ligand; 1 µM): 100%
FC(F)c1nc2ccccc2n1-c1nc(N2CCOCC2)nc(N2CCOCC2)n1 — remaining activity (enzyme activity; inhibitor; 10 µM): 88%
Cc1ccc(NC(=O)c2ccc(C)c(C(F)(F)F)c2)cc1C#Cc1nn(C2CCC(O)CC2)c2ncnc(N)c12 (stereo not shown) — remaining signal (cell-free assay; 10 µM): 107%
Cc1ccc(Nc2nccc(N(C)c3ccc4c(C)n(C)nc4c3)n2)cc1S(N)(=O)=O — inhibition (enzyme activity; inhibitor; 0.3 µM): -22%
Cn1c(=O)n(-c2ccc(C(C)(C)C#N)cc2)c2c3cc(-c4cnc5ccccc5c4)ccc3ncc21 — remaining activity (enzyme activity; inhibitor; 10 µM): 80%
COc1cc2ncnc(Nc3ccc(Oc4ccccc4)c(C)c3C)c2cc1OC — inhibition (enzyme activity; inhibitor; 1 µM): 2%
CNC(=O)c1cc(Oc2ccc(NC(=O)Nc3ccc(Cl)c(C(F)(F)F)c3)cc2)ccn1 — inhibition (enzyme activity; inhibitor; 10 µM): 8%
CC(C)(O)[C@H]1CC[C@H](Nc2ccc3ncc(-c4cccc(C(F)(F)F)c4)n3n2)CC1 — remaining activity (enzyme activity; inhibitor; 1 µM): 77%
O=C1NC(=O)c2cc(Nc3ccc(F)cc3)c(Nc3ccc(F)cc3)cc21 — remaining signal (cell-free assay; 0.5 µM): 111%
O=C(Nc1cccnn1)N1CCC(=Cc2cccc(Oc3ccc(C(F)(F)F)cn3)c2)CC1 — remaining binding (cell-free assay; competition with immobilised ligand; 1 µM): 100%
CCCOc1ccc(OC)c(F)c1C(=O)c1ccc(C(=O)N[C@@H]2CNC[C@H]2NC(=O)c2ccc3[nH]ncc3c2)cc1 — remaining activity (enzyme activity; inhibitor; 10 µM): 87%
CN(C)c1ncnc(-c2ccc3nc(Nc4cc(CN5CCN(C(=O)CC(F)(F)F)CC5)ccn4)[nH]c3c2)c1Cl — remaining binding (cell-free assay; competition with immobilised ligand; 1 µM): 95%
O=C1Nc2ccc(Cl)cc2C1=Cc1cc(Cl)c(O)c(Cl)c1 — remaining signal (cell-free assay; 0.5 µM): 100%
CC(=O)N1CCC(c2ccc(C(=O)NC(=N)N)cc2C(F)(F)F)CC1 — remaining binding (cell-free assay; competition with immobilised ligand; 1 µM): 100%
CC/C(=N\NC(=O)NCc1cccc(O)c1)c1ccc(O)c(C)c1O — inhibition (enzyme activity; inhibitor; 0.1 µM): 1.7%
O=C(N[C@H]1CCCCC/C=C\C2C[C@@]2(C(=O)O)NC(=O)[C@@H]2C[C@@H](Oc3ccncc3)CN2C1=O)OC1CCCC1 (stereo partly shown) — remaining binding (binding; competition with immobilised ligand; 1 µM): 100%
Cc1ccc(C(=O)NCc2ccsc2)cc1C#Cc1cn(C(C)C)c2ncnc(N)c12 — activity vs control (enzyme activity; inhibitor; 1 µM): 105%
CN(C)CC#Cc1ccc(OCCCc2sc(N3CCc4cccc(C(=O)Nc5nc6ccccc6s5)c4C3)nc2C(=O)O)c(F)c1 — remaining binding (cell-free assay; competition with immobilised ligand; 1 µM): 90%
COc1cc(Cl)c(C(=O)N[C@@H](CN[C@H]2CC[C@@H](N)CC2)Cc2ccc(C#N)cc2)cc1-c1ccc(CN[C@H](C)c2ccc(C)cc2)o1 — remaining activity (enzyme activity; inhibitor; 1 µM): 98%
O=C(NC[C@@H]1[C@H]2CN(C(=O)OCc3cc(C(F)(F)F)cc(C(F)(F)F)c3)C[C@@H]12)c1ccc2[nH]nnc2c1 — remaining binding (cell-free assay; competition with immobilised ligand; 1 µM): 83%
CC(C)(C)c1nc2c(s1)c1nc(N)ncc1c1ccc(NS(=O)(=O)c3c(F)cccc3F)c(F)c12 — remaining activity (enzyme activity; inhibitor; radiometric; 1 µM): 107%
